Data taken from ChEMBL document CHEMBL4321838, “Drug Design Targeting T-Cell Factor-Driven Epithelial-Mesenchymal Transition as a Therapeutic Strategy for Colorectal Cancer” (J Med Chem, 2019).
≈ marks a conversion by molar mass, not a printed value. Calls of active or inactive are those of the source.

Tests used:
[1] = Tmax in CD-1 mouse at 50 mg/kg, ip by LC-MS/MS analysis; format: ADME, organism-based; conditions: in vivo
Summary of the method: (§1)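 Female CD-1 mice, single IP injection at 50 mg/kg in 100% DMSO. Sampling from 0.25 to 24 h, three mice per time point (21 per compound). Heparinised blood was spun to plasma, mixed 1:1 with acidified acetonitrile (0.1% formic acid or 0.1% TFA depending on compound), centrifuged, then measured by LC-MS/MS.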

[2] = Cmax in CD-1 mouse at 50 mg/kg, ip by LC-MS/MS analysis; format: ADME, organism-based; design: dose 50 mg/kg, route intraperitoneal; conditions: in vivo; summary of the method: as §1
[3] = target: T1, DNA topoisomerase 2-alpha (Homo sapiens, UniProt P11388); assay: Inhibition of topoisomerase 2alpha in human SW620 organoids transfected with VimPro-GFP reporter assessed as reversion of epithelial-mesenchymal transition by measuring reduction in vimentin expression up to 40 uM after 72 hrs by Hoechst 33342 staining based GFP reporter gene assay
Summary of the method: (§2)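 SW620 cells stably carrying VimPro-GFP or EcadPro-mCherry (puromycin selected) grown as organoids and dosed 72 h. Stained with 16 μM Hoechst 33342 for 1 h and imaged as 15 z-layers, 26.5 μm apart. Nuclei segmented and GFP- or mCherry-positive cells counted above background thresholds. Percent positive cells normalised to DMSO.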

[4] = Half life in CD-1 mouse microsomes measured up to 1 hr by LC-MS analysis; format: ADME, Microsome
Summary of the method: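 Female CD-1 mouse liver microsomes (0.5 mg/mL), substrate 1 μg/mL and 1.5 mM NADPH in 0.1 M phosphate buffer pH 7.4 at 37 °C. Samples taken from 0 to 60 min and quenched with an equal volume of acetonitrile. Parent compound remaining measured by LC-MS/MS without internal standard.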

[5] = target: T1, DNA topoisomerase 2-alpha; assay: Inhibition of human topoisomerase 2alpha mediated decatenation at 30 uM using kDNA as susbtrate preincubated for 20 mins followed by substrate and ATP addition and measured after 1 hr by ethidium bromide staining based gel electrophoresis method relative to control
Summary of the method: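 Human TOP2A (3 U) preincubated 20 min at 37 °C with compound at 30 μM in 1.2% DMSO. Reaction started with 2 mM ATP and 35 ng kDNA and run 1 h at 37 °C. Products resolved on 0.8% agarose in TBE with 0.2 μg/mL ethidium bromide; decatenated bands compared with vehicle.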

SW-620 [6] = assay: Anticlonogenic activity against human SW620 cells assessed as loss of cancer stem cell stemness by measuring inhibition of colony formation at 10 uM incubated for 24 hrs followed by replating and measured after 7 days by clonogenic assay; format: functional, cell-based
[7] = AUC(0 to t) in CD-1 mouse at 50 mg/kg, ip by LC-MS/MS analysis; format: ADME, organism-based; conditions: in vivo; summary of the method: as §1
Mus musculus = assay: Apparent volume of drug distribution in CD-1 mouse at 50 mg/kg, ip by LC-MS/MS analysis; format: ADME, organism-based; conditions: in vivo; summary of the method: as §1
[8] = Drug metabolism in CD-1 mouse active microsomes assessed as CYP450-mediated oxidative phase 1 metabolite formation by LC-MS/MS analysis
SW-620 [9] = assay: Induction of apoptosis in human SW620 organoids assessed as increase in cleaved caspase 3/7 level at 40 uM after 72 hrs by caspase-glo 3/7 luminescence assay relative to control; format: functional
Summary of the method: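 SW620 cells, 2,000 per well in 384-well ultra-low attachment plates with 2% Matrigel, grown 72 h into organoids, then dosed 72 h. Caspase-Glo 3/7 reagent added 1:1 and shaken 30 min; luminescence read. Staurosporine served as positive control and 0.4% DMSO as negative control.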

SW-620 [10] = assay: Induction of early stage cell death in human SW620 organoids transfected with EcadPro-RFP reporter assessed as loss of RFP reporter activity at 40 uM at after 72 hrs by Hoechst 33342 staining based mCherryRFP reporter gene assay; conditions: sw-620, 72 h
SW-620 [11] = assay: Antiinvasive activity in human SW620 organoids transduced with NucLight-Red virus assessed as inhibition of cell invasion at 10 uM incubated for 72 hrs and measured after 72 hrs by matrigel based fluorescence analysis; format: functional
Summary of the method: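 NucLight-Red-labelled SW620 organoids treated 72 h at 10 μM in 0.1% DMSO, then dissociated. 5,000 live cells per well seeded in 50% Matrigel in the upper chamber of a migration plate, 0.5% FBS above and 20% FBS below. Invading cells tracked by bottom-side fluorescence over days, six replicates per condition.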

SW-620 [12] = assay: Cytotoxicity against human SW620 organoids assessed as cell death with loss of membrane integrity after 72 hrs by CellTox Green assay; format: functional, cell-based; conditions: SW-620, 72 h
Summary of the method: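 SW620 tumor organoids exposed 72 h to inhibitor over 0–40 μM together with CellTox Green Express (0.5X). Whole-well mean fluorescence imaged (ex 488, em 500–550 nm). Normalised to lysis buffer as 0% viability and 0.4% DMSO as 100% viability.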

SW-620 [13] = assay: Cytotoxicity against human SW620 organoids assessed as growth inhibition at 10 uM after 72 hrs by brightfield imaging of organoid volume
[14] = Half life of terminal disposition phase in CD-1 mouse at 50 mg/kg, ip by LC-MS/MS analysis; format: ADME, organism-based; conditions: in vivo, read-out: t1/2lambda (converted); summary of the method: as §1
[15] = target: T1, DNA topoisomerase 2-alpha; assay: Inhibition of topoisomerase 2alpha in human SW620 organoids transfected with EcadPro-RFP reporter assessed as reversion of epithelial-mesenchymal transition by measuring increase in E-cadherin expression up to 40 uM after 72 hrs by Hoechst 33342 staining based mCherryRFP reporter gene assay; summary of the method: as §2
[16] = Metabolic stability in CD-1 mouse inactive microsomes incubated for 1 hr by LC-MS/MS analysis; format: ADME, Microsome
[17] = Clearance in CD-1 mouse at 50 mg/kg, ip by LC-MS/MS analysis; format: ADME, organism-based; conditions: in vivo; summary of the method: as §1
[18] = Aqueous solubility of compound in PBS at 1 mg after 18 hrs by UV based analysis; format: physicochemical
Summary of the method: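 Undissolved material removed by centrifugation at 5,000g for 45 min. UV absorption compared with a fully saturated 1-propanol solution; solubility derived by linear regression.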

[19] = target: T1, DNA topoisomerase 2-alpha; assay: Inhibition of topoisomerase 2alpha dependent TCF transcription in human SW620 organoids transduced with TOPflash luminescent reporter after 72 hrs by luciferase based TOPFlash reporter gene assay
Summary of the method: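 SW620 cells stably carrying pCDH-TOPflash-luc grown as organoids: 5,000 cells per U-bottom well in phenol red-free RPMI with 5% FBS and 2% Matrigel, 72 h. Inhibitor then applied 72 h. One-Glo luciferase and CellTiter-Glo 3D added 1:1. Luciferase signal normalised to viability, then to DMSO controls.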

[20] = Metabolic stability in CD-1 mouse active microsomes assessed as CYP450-mediated oxidative phase 1 metabolite formation measured up to 60 mins by LC-MS/MS analysis; format: ADME; conditions: 1 h
[21] = compound: COc1cc(NC(C)=O)c(O)c2nccc(-c3ccccc3NC(=O)c3ccccc3)c12; assay: (§3) Competitive inhibition of human topoisomerase 2alpha ATPase activity assessed as Vmax for ATP hydrolysis with DNA relaxation at 10 uM using supercoiled plasmid DNA as susbtrate after 1 hr by malachite green assay/Michelis-Menten kinetics analysis (reference value: 0.652 to 0.6529 pmol/s)
[22] = compound: Cn1ccc2c(c1=O)C(=O)c1nccc3c1c-2nc1ccccc13; assay: as §3
[23] = compound: COc1cc(NC(C)=O)c(O)c2nccc(-c3ccccc3NC(=O)c3ccccc3)c12; assay: (§4) Competitive inhibition of human topoisomerase 2alpha ATPase activity assessed as Km for ATP hydrolysis with DNA relaxation at 10 uM using supercoiled plasmid DNA as susbtrate after 1 hr by malachite green assay/Michelis-Menten kinetics analysis (reference value: 317.8 to 350.1 microM)
[24] = compound: Cn1ccc2c(c1=O)C(=O)c1nccc3c1c-2nc1ccccc13; assay: as §4
[25] = compound: COc1cc(NC(C)=O)c(O)c2nccc(-c3ccccc3NC(=O)c3ccccc3)c12; assay: Competitive inhibition of human topoisomerase 2alpha ATPase activity assessed as Vmax for ATP hydrolysis with DNA relaxation at 5 uM using supercoiled plasmid DNA as susbtrate after 1 hr by malachite green assay/Michelis-Menten kinetics analysis (reference value: 0.652 to 0.6529 pmol/s)
[26] = compound: COc1cc(NC(C)=O)c(O)c2nccc(-c3ccccc3NC(=O)c3ccccc3)c12; assay: Competitive inhibition of human topoisomerase 2alpha ATPase activity assessed as Km for ATP hydrolysis with DNA relaxation at 5 uM using supercoiled plasmid DNA as susbtrate after 1 hr by malachite green assay/Michelis-Menten kinetics analysis (reference value: 317.8 to 350.1 microM)
[27] = compound: Cn1ccc2c(c1=O)C(=O)c1nccc3c1c-2nc1ccccc13; assay: Competitive inhibition of human topoisomerase 2alpha ATPase activity assessed as Km for ATP hydrolysis with DNA relaxation at 20 uM using supercoiled plasmid DNA as susbtrate after 1 hr by malachite green assay/Michelis-Menten kinetics analysis (reference value: 317.8 to 350.1 microM)
[28] = compound: Cn1ccc2c(c1=O)C(=O)c1nccc3c1c-2nc1ccccc13; assay: Competitive inhibition of human topoisomerase 2alpha ATPase activity assessed as Vmax for ATP hydrolysis with DNA relaxation at 20 uM using supercoiled plasmid DNA as susbtrate after 1 hr by malachite green assay/Michelis-Menten kinetics analysis (reference value: 0.652 to 0.6529 pmol/s)

O=C(CCN1CCOCC1)Nc1ccc2c(-c3cc(F)ccc3O)ccnc2c1O
Tmax [1]: 15 min | Cmax [2]: 10900 ng/mL | inhibition [3]: Active | t1/2 [4]: 8.53 min | inhibition [5]: 90% | inhibition (SW-620 [6]): Active | AUC(0-t) [7]: 13000 ng·h/mL | Vz (Mus musculus): 34 L/kg | Drug metabolism [8]: Metabolite_Notdetected | fold change (FC) (SW-620 [9]): 9 | Activity (SW-620 [10]): Active | inhibition (SW-620 [11]): Active | EC50 (SW-620 [12]): 16 µM | growth inhibition (GI) (SW-620 [13]): Active | half-life [14]: 379 min | inhibition [15]: Active | Stability [16]: Stable | CL/F [17]: 62.2 mL/min/kg | solubility thermodynamic at 18 h [18]: 1520 µg/mL (≈ 3.69 mM) | IC50 [19]: 0.7 µM | Drug metabolism [20]: Metabolite_Detected

B1: DNA topoisomerase 2-alpha (Homo sapiens), P11388 (protein)
chain: MEVSPLQPVNENMQVNKIKKNEDAKKRLSVERIYQKKTQLEHILLRPDTYIGSVELVTQQMWVYDEDVGINYREVTFVPGLYKIFDEILVNAADNKQRDPKMSCIRVTIDPENNLISIWNNGKGIPVVEHKVEKMYVPALIFGQLLTSSNYDDDEKKVTGGRNGYGAKLCNIFSTKFTVETASREYKKMFKQTWMDNMGRAGEMELKPFNGEDYTCITFQPDLSKFKMQSLDKDIVALMVRRAYDIAGSTKDVKVFLNGNKLPVKGFRSYVDMYLKDKLDETGNSLKVIHEQVNHRWEVCLTMSEKGFQQISFVNSIATSKGGRHVDYVADQIVTKLVDVVKKKNKGGVAVKAHQVKNHMWIFVNALIENPTFDSQTKENMTLQPKSFGSTCQLSEKFIKAAIGCGIVESILNWVKFKAQVQLNKKCSAVKHNRIKGIPKLDDANDAGGRNSTECTLILTEGDSAKTLAVSGLGVVGRDKYGVFPLRGKILNVREASHKQIMENAEINNIIKIVGLQYKKNYEDEDSLKTLRYGKIMIMTDQDQDGSHIKGLLINFIHHNWPSLLRHRFLEEFITPIVKVSKNKQEMAFYSLPEFEEWKSSTPNHKKWKVKYYKGLGTSTSKEAKEYFADMKRHRIQFKYSGPEDDAAISLAFSKKQIDDRKEWLTNFMEDRRQRKLLGLPEDYLYGQTTTYLTYNDFINKELILFSNSDNERSIPSMVDGLKPGQRKVLFTCFKRNDKREVKVAQLAGSVAEMSSYHHGEMSLMMTIINLAQNFVGSNNLNLLQPIGQFGTRLHGGKDSASPRYIFTMLSSLARLLFPPKDDHTLKFLYDDNQRVEPEWYIPIIPMVLINGAEGIGTGWSCKIPNFDVREIVNNIRRLMDGEEPLPMLPSYKNFKGTIEELAPNQYVISGEVAILNSTTIEISELPVRTWTQTYKEQVLEPMLNGTEKTPPLITDYREYHTDTTVKFVVKMTEEKLAEAERVGLHKVFKLQTSLTCNSMVLFDHVGCLKKYDTVLDILRDFFELRLKYYGLRKEWLLGMLGAESAKLNNQARFILEKIDGKIIIENKPKKELIKVLIQRGYDSDPVKAWKEAQQKVPDEEENEESDNEKETEKSDSVTDSGPTFNYLLDMPLWYLTKEKKDELCRLRNEKEQELDTLKRKSPSDLWKEDLATFIEELEAVEAKEKQDEQVGLPGKGGKAKGKKTQMAEVLPSPRGQRVIPRITIEMKAEAEKKNKKKIKNENTEGSPQEDGVELEGLKQRLEKKQKREPGTKTKKQTTLAFKPIKKGKKRNPWSDSESDRSSDESNFDVPPRETEPRRAATKTKFTMDLDSDEDFSDFDEKTDDEDFVPSDASPPKTKTSPKLSNKELKPQKSVVSDLEADDVKGSVPLSSSPPATHFPDETEITNPVPKKNVTVKKTAAKSQSSTSTTGAKKRAAPKGTKRDPALNSGVSQKPDPAKTKNRRKRKPSTSDDSDSNFEKIVSKAVTSKKSKGESDDFHMDFDSAVAPRAKSVRAKKPIKYLEESDEDDLF
Vmax [21]: 0.646 pmol/s | Vmax [22]: 0.657 pmol/s | Km [23]: 387 µM | Km [24]: 518 µM | Vmax [25]: 0.65 pmol/s | Km [26]: 380 µM | Km [27]: 651 µM | Vmax [28]: 0.65 pmol/s
